Reference: PubChem BioAssay
Active and inactive are the calls of the source.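 The calls were made as follows, unless noted: active = viability at or below 30% in both replicate assays; inconclusive = viability at or below 30% in just one of the two assays; inactive = the rest.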

Legend:
[1] = reducers of endogenous Her2 protein level, primary screen, SKBR3 breast tumor cells, AlphaScreen, ATP viability (AID 461;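 active = Her2 level under about 52% in both replicate screens, with viability over 70% of control, limit read from the data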;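 as to Her2 level: lower value means less Her2 protein in the cells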;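 as to viability: percent of carrier control wells set as 100% viability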); details: 18-24 h, measured here: SKBR3 viability, ATP luminescence, at 10 µM
[2] = molecular target: Receptor tyrosine-protein kinase erbB-2 (Homo sapiens) (UniProt P04626); test: as above; details: 18-24 h, at 10 µM, stronger effect = lower value
[3] = SK-BR-3 cell growth inhibitors, pilot screen, 24 h, human (AID 572;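 active = viability at or below 10% of carrier control in both of two separate runs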;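 also: compound exposure lasted between 18 and 24 h rather than exactly 24 h; 100% = carrier-treated control wells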); details: SK-BR-3 viability, CellTiter-Glo luminescence, at 10 µM, stronger effect = lower value
[4] = HUVEC growth inhibition – cell-based, human, primary screen (AID 575); details: HUVEC proliferation, CellTiter-Glo luminescence, 72 h; at 10 µM; stronger effect = lower value;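 also: 100% = median of untreated cell wells with 0.1% DMSO on each plate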
How it was run: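 Test system: primary human umbilical vein endothelial cells. Quantity: 1250 cells/well. Compound: single 10 µM dose, 0.1% DMSO, from 5x medium stock. Timing: 72 h treatment at 37 °C. Detection: ATP-based CellTiter-Glo luminescent read. Benchmarks: vehicle and MePR control wells. Format: 384-well plates coated with collagen.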

[5] = reversal of MRP1-mediated doxorubicin resistance, pilot screen, H69AR cells, doxorubicin co-treatment (AID 601;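 active = viability loss from added drug above about 55%, and viability with drug at most 40%, in both replicates, limit read from the data, passing the limit was not always enough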); details: CellTiter-Glo, 72 h, at 10 µM; for differential viability (reversal): stronger effect = higher value
[6] = 384-well plate pilot, post-Golgi transport modulator project, inhibition of yeast transport mutant growth (AID 636; in the data active = inhibition above about 31%); details: absorbance 615 nm, about 18 h, stronger effect = higher value
[7] = growth suppression of yeast trafficking mutant, preliminary HTS, modulators of trafficking downstream of Golgi apparatus project, 1536-format plate, OD 615 nm (AID 637; in the data active = inhibition above about 30%); details: yeast transport mutant growth, absorbance 615 nm, 18 h; stronger effect = higher value
[8] = H69AR cells + 2 uM doxorubicin, measured here: viability with 2 uM doxorubicin, stronger effect = lower value
[9] = H69AR cells, compound alone cytotoxicity

Receptor tyrosine-protein kinase erbB-2 (Homo sapiens), sequence (P04626 whole entry, looked up): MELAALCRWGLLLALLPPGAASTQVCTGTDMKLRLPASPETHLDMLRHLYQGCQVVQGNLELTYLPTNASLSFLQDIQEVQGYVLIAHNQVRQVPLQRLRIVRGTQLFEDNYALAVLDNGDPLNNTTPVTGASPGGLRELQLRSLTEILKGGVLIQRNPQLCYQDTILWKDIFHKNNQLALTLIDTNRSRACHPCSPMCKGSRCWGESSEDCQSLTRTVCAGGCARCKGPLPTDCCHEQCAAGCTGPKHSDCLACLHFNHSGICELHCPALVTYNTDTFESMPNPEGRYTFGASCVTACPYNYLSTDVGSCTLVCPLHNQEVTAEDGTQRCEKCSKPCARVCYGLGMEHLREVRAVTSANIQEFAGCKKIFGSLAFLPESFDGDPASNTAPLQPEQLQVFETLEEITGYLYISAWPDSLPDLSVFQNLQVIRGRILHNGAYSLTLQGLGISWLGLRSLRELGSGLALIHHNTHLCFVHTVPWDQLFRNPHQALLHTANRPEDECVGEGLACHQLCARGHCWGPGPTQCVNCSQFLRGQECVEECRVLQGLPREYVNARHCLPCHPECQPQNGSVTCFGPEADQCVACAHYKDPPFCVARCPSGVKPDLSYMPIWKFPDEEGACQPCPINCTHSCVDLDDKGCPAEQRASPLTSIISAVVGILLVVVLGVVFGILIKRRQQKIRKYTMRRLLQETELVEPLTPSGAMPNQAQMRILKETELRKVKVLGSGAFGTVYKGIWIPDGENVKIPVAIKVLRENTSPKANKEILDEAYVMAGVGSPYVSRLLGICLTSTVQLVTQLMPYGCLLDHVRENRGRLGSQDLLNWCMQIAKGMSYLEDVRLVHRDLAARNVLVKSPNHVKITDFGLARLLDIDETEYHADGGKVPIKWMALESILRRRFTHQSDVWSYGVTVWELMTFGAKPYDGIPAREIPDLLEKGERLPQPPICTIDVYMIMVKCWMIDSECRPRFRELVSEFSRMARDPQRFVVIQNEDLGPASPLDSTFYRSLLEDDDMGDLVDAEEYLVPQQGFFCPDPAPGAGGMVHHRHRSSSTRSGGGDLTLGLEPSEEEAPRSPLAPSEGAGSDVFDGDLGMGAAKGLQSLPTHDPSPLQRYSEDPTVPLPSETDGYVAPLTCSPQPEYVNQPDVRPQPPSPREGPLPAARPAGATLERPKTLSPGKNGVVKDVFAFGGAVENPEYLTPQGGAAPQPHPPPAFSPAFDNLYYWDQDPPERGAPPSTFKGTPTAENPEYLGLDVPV

| SMILES | viability [1] [%] | Her2 level [2] | viability [3] | viability [4] | differential viability (reversal) ([5]; H69AR cells + 2 uM doxorubicin) | viability [5, 8] [%] | viability [5, 9] [%] | inhibition [6] | inhibition [7] |
| --- | --- | --- | --- | --- | --- | --- | --- | --- | --- |
| COc1ccc(OCC(=O)N2CCN(C(=O)COc3ccc(Br)cc3)CC2)cc1 | 84.5 | 95.5% (inactive) | 84.5% (inactive) | 81.3% (inactive) | 7.19% (inactive) | 40.4 | 47.6 | -2.67% (inactive) | 3.71% (inactive) |
| OC(CN1CCOCC1)Cn1c(-c2cccc(Cl)c2)nc2ccccc21 (stereo unspecified) | 100 | 80% (inactive) | 100% (inactive) | 54.4% (inactive) | -47.5% (inactive) | 66 | 18.5 | -6.75% (inactive) | -1.11% (inactive) |
| CCc1cc2c(=O)c(-c3nc4ccccc4[nH]3)coc2cc1OC(=O)N1CCOCC1 | 100 | 81.5% (inactive) | 100% (inactive) | 64.8% (inactive) | -13.9% (inactive) | 71.6 | 57.7 | -5.07% (inactive) | -5.08% (inactive) |
| Cc1ccc2c(c1)c1c(n2CC(O)Cn2c(C)nc3ccccc32)/C(=N\O)CCC1 (stereo unspecified) | 108 | 76.5% (inactive) | 108% (inactive) | 1.52% (active) | -12.7% (inactive) | 44.1 | 31.5 | -4.27% (inactive) | 15.4% (inactive) |
